A short description of data set [1]: Apparent intrinsic clearance in Sprague-Dawley rat hepatocytes assessed per 10^6 cells at 0.1 to 10 uM up to 90 mins by conventional assay. To be noted: read-out: CLH(app). In kind it is ADME, cell-based, Hepatocyte. The essentials:
(§1)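 Fresh rat hepatocytes from collagenase perfusion (viability >85%), three independent preparations. Drug at final 0.1–10 µM in Williams' medium E, 0.5% methanol, preincubated 5 min at 37°C, then mixed with hepatocytes (final 0.1–1 x 10^6 cells/mL) and shaken at 37°C. Ten time points up to 90 min, terminated by snap-freezing the whole cell-plus-medium matrix. LC-MS/MS quantitation; mono- or biexponential depletion fit gives kdep.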

Data set [2] can be described thus: (§2) Apparent intrinsic clearance in Sprague-Dawley rat hepatocytes assessed per 10^6 cells at 0.1 to 10 uM up to 90 mins by media-loss method. The note with it: Sprague-Dawley, read-out: CLH(app). In kind it is ADME, cell-based, Hepatocyte. The essentials:
(§3)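 Freshly isolated rat hepatocytes (collagenase perfusion, >85% viable, three preparations), incubated with drug at final 0.1–10 µM at 37°C, 0.1–1 x 10^6 cells/mL, 0.5% methanol, alongside the whole-matrix assay. At time points up to 90 min the incubation was centrifuged 30 sec at 7000g, and the supernatant medium was snap-frozen and analysed by LC-MS/MS. Loss of drug from the medium was fitted mono- or biexponentially.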

Data set [3] can be described thus: Drug metabolism in Sprague-Dawley rat hepatocytes assessed per 10^6 cells at 0.1 to 10 uM up to 90 mins by conventional assay. In kind it is ADME, cell-based, Hepatocyte. The method, boiled down:
as §1

A short description of data set [4]: Drug metabolism in Sprague-Dawley rat hepatocytes assessed per 10^6 cells at 0.1 to 10 uM up to 90 mins by media-loss method. The class given is ADME, cell-based, Hepatocyte. The method, boiled down:
as §3

The subject of data set [5] is Hepatocyte. Described as §2. The note with it: 1.5 h, 10 µM. In kind it is ADME, cell-based. The method, boiled down:
as §3

As for `CCOc1cc(CC(=O)N[C@@H](CC(C)C)c2ccccc2N2CCCCC2)ccc1C(=O)O` [REPAGLINIDE], the figures for the hepatocyte CLint at up to 10 µM in data set [1] and in data set [2] were 49.9 µL/min/1e6 cells and 49.3 µL/min/1e6 cells, respectively.

In the case of `CC(C)c1nc(N(C)S(C)(=O)=O)nc(-c2ccc(F)cc2)c1/C=C/[C@@H](O)C[C@@H](O)CC(=O)O` [ROSUVASTATIN], the hepatocyte CLint at up to 10 µM amounted to 3.3 µL/min/1e6 cells in data set [1] and 1660 µL/min/1e6 cells in data set [2].

Take `CC[C@H]1OC(=O)[C@H](C)[C@@H](O[C@H]2C[C@@](C)(OC)[C@@H](O)[C@H](C)O2)[C@H](C)[C@@H](O[C@@H]2O[C@H](C)C[C@H](N(C)C)[C@H]2O)[C@](C)(O)C[C@@H](C)C(=O)[C@H](C)[C@@H](O)[C@]1(C)O` [ERYTHROMYCIN]: the hepatocyte CLint at up to 10 µM in data set [1] was 26 µL/min/1e6 cells; in data set [2] it was 35 µL/min/1e6 cells. Further, the Km at 1.5 h, up to 10 µM in data set [3] came to 3.5 µM; in data set [4] it was 5.5 µM.

Regarding `O=C(O)C[C@H](O)C[C@H](O)/C=C/c1c(C2CC2)nc2ccccc2c1-c1ccc(F)cc1` [PITAVASTATIN], the hepatocyte CLint at up to 10 µM in data set [1] turned out to be 7.1 µL/min/1e6 cells. Also, in data set [5], the “CLH(app)” value was 1705 uL/min/10^6cells. In addition, the Km at 1.5 h, up to 10 µM in data set [4] was 13 µM.

Consider `CC(C)c1c(C(=O)Nc2ccccc2)c(-c2ccccc2)c(-c2ccc(F)cc2)n1CC[C@@H](O)C[C@@H](O)CC(=O)O` [ATORVASTATIN], for which the Km at 1.5 h, up to 10 µM in data set [3] is 1.3 µM; in data set [4] it was 0.43 µM.

On to `CC[C@H]1OC(=O)[C@H](C)[C@@H](O[C@H]2C[C@@](C)(OC)[C@@H](O)[C@H](C)O2)[C@H](C)[C@@H](O[C@@H]2O[C@H](C)C[C@H](N(C)C)[C@H]2O)[C@](C)(OC)C[C@@H](C)C(=O)[C@H](C)[C@@H](O)[C@]1(C)O` [CLARITHROMYCIN], for which the hepatocyte CLint at up to 10 µM in data set [1] is 46 µL/min/1e6 cells; in data set [2], 68 µL/min/1e6 cells.

In the case of `CC(C)(C(=O)O)c1ccc(C(O)CCCN2CCC(C(O)(c3ccccc3)c3ccccc3)CC2)cc1` (stereo unspecified) [FEXOFENADINE], the Km at 1.5 h, up to 10 µM in data set [3] was 4.7 µM.
